Measurements: ChEMBL document CHEMBL1806449, “A class of Trp-Trp-AA-OBzl: Synthesis, in vitro anti-proliferation/in vivo anti-tumor evaluation, intercalation-mechanism investigation and 3D QSAR analysis” (Eur J Med Chem, 2011)
Peptide text beside a SMILES is read from it. * marks the point of attachment. OBn = c1ccc(CO*)cc1

Experiments:
K562 = assay: Antiproliferative activity against human K562 cells after 48 hrs by MTT assay; assay type: functional, cell-based; conditions: K562, 48 h
Mus musculus [1] = assay: Toxicity in ICR mouse xenografted with mouse S180 cells assessed as effect on brain weight at 8.9 umol/kg; assay type: organism-based, CCRF S-180; conditions: in vivo
How it was run: (§1)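 S180-bearing male ICR mice (10–12 weeks; 1×10^7 cells s.c. right oxter; 12 per group), daily i.p. 8.9 µmol/kg for seven days starting 24 h after implantation; NS, cytarabine and doxorubicin controls; liver, brain, kidney weights, spleen index and body-weight gain recorded.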

Mus musculus [2] = assay: Acute toxicity in ICR mouse assessed as tetanus at 500 mg/kg, ip administered qd for 7 days; assay type: organism-based; parameters: dose 500 mg/kg, route intraperitoneal; conditions: in vivo, 168 h
Mus musculus [3] = assay: Toxicity in ICR mouse xenografted with mouse S180 cells assessed as effect on kidney weight at 8.9 umol/kg; assay type: organism-based, CCRF S-180; conditions: in vivo; how it was run: as §1
Mus musculus [4] = assay: Acute toxicity in ICR mouse assessed as jumping at 500 mg/kg, ip administered qd for 7 days; assay type: organism-based; parameters: dose 500 mg/kg, route intraperitoneal; conditions: in vivo, 168 h
B16 = assay: Antiproliferative activity against mouse B16 cells after 48 hrs by MTT assay; assay type: functional, cell-based; conditions: B16, 48 h
Mus musculus [5] = assay: Acute toxicity in ICR mouse assessed as twitch at 500 mg/kg, ip administered qd for 7 days; assay type: organism-based; parameters: dose 500 mg/kg, route intraperitoneal; conditions: in vivo, 168 h
Mus musculus [6] = assay: Toxicity in ICR mouse xenografted with mouse S180 cells assessed as increase in spleen index at 8.9 umol/kg; assay type: organism-based, CCRF S-180; conditions: in vivo; how it was run: as §1
H22 = assay: Antiproliferative activity against mouse H22 cells after 48 hrs by MTT assay; assay type: functional, cell-based; conditions: H22, 48 h
Mus musculus [7] = assay: Toxicity in ICR mouse xenografted with mouse S180 cells assessed as effect on liver weight at 8.9 umol/kg; assay type: organism-based, CCRF S-180; conditions: in vivo; how it was run: as §1
CCRF S-180 [8] = assay: Antiproliferative activity against mouse S180 cells after 48 hrs by MTT assay; assay type: functional, cell-based; conditions: CCRF S-180, 48 h
Mus musculus [9] = assay: Acute toxicity in ICR mouse assessed as supination at 500 mg/kg, ip administered qd for 7 days; assay type: organism-based; parameters: dose 500 mg/kg, route intraperitoneal; conditions: in vivo, 168 h
CCRF S-180 [10] = assay: Antitumor activity against mouse S180 cells xenografted in ICR mouse assessed as tumor growth inhibition at 8.9 umol/kg, ip administered 1 day after tumor inoculation qd for 7 days; assay type: functional; conditions: CCRF S-180, ip, read-out: GI
How it was run: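 Male ICR mice 10–12 weeks; S180 from ascites serially transplanted weekly; 1×10^7 viable cells in 0.2 ml NS implanted s.c. at right oxter; 24 h later randomized (10 per group); daily i.p. 8.9, 0.89 or 0.089 µmol/kg/day in 0.2 ml NS, 7 days; NS and cytarabine controls; sacrificed 24 h after last dose; inhibition % = [1−(Tw/Cw)]×100.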

Mus musculus [11] = assay: Acute toxicity in ICR mouse assessed as tremors at 500 mg/kg, ip administered qd for 7 days; assay type: organism-based; parameters: dose 500 mg/kg, route intraperitoneal; conditions: in vivo, 168 h
Mus musculus [12] = assay: Toxicity in ICR mouse xenografted with mouse S180 cells assessed as increase in body weight at 8.9 umol/kg; assay type: organism-based, CCRF S-180; conditions: in vivo; how it was run: as §1
Mus musculus [13] = assay: Acute toxicity in ICR mouse assessed as mortality at 500 mg/kg, ip administered qd for 7 days; assay type: organism-based; parameters: dose 500 mg/kg, route intraperitoneal; conditions: in vivo, 168 h
Mus musculus [14] = assay: Acute toxicity in ICR mouse assessed as apparent changes in any organ at 500 mg/kg, ip administered qd for 7 days; assay type: organism-based; parameters: dose 500 mg/kg, route intraperitoneal; conditions: in vivo, 168 h
[15] = Acute toxicity in ip dosed ICR mouse assessed as lethal dose; assay type: organism-based; conditions: in vivo
How it was run: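 Male ICR mice, 24 weeks old, got a single i.p. injection of 500 mg/kg in 0.2 ml NS (normal saline). They were watched for 7 days for neurotoxic behaviour (tremor, twitch, jumping, tetanus, supination) and for death.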

HepG2 = assay: Antiproliferative activity against human HepG2 cells after 48 hrs by MTT assay; assay type: functional, cell-based; conditions: HepG2, 48 h

| SMILES | IC50 (K562) | Activity (Mus musculus [1]) | Activity (Mus musculus [2]) | Activity (Mus musculus [3]) | Activity (Mus musculus [4]) | IC50 (B16) | Activity (Mus musculus [5]) | Activity (Mus musculus [6]) | IC50 (H22) | Activity (Mus musculus [7]) | IC50 (CCRF S-180 [8]) | Activity (Mus musculus [9]) | inhibition in vivo at 8.9 µmol/kg (CCRF S-180 [10]) | Activity (Mus musculus [11]) | Activity (Mus musculus [12]) | Activity (Mus musculus [13]) | Activity (Mus musculus [14]) | LD50 [15] | IC50 (HepG2) |
| --- | --- | --- | --- | --- | --- | --- | --- | --- | --- | --- | --- | --- | --- | --- | --- | --- | --- | --- | --- |
| N[C@@H](Cc1c[nH]c2ccccc12)C(=O)N[C@@H](Cc1c[nH]c2ccccc12)C(=O)N[C@@H](Cc1cnc[nH]1)C(=O)OCc1ccccc1 (H-Trp-Trp-His-OBn) | 25.3 µM | 0.28 g | Non-toxic | 0.16 g | Non-toxic | 31.7 µM | Non-toxic | 8.34 | 27 µM | 1.78 g | 26.5 µM | Non-toxic | 30.7% | Non-toxic | 10.04 g | Non-toxic | Non-toxic | > 500 mg/kg | 27.3 µM |
| CC[C@H](C)[C@H](NC(=O)[C@H](Cc1c[nH]c2ccccc12)NC(=O)[C@@H](N)Cc1c[nH]c2ccccc12)C(=O)OCc1ccccc1 (H-Trp-Trp-Ile-OBn) | 19.4 µM | 0.28 g | Non-toxic | 0.17 g | Non-toxic | 25.9 µM | Non-toxic | 8.12 | 21.7 µM | 1.85 g | 19.2 µM | Non-toxic | 51.5% | Non-toxic | 9.8 g | Non-toxic | Non-toxic | > 500 mg/kg | 22.2 µM |
| CC(C)C[C@H](NC(=O)[C@H](Cc1c[nH]c2ccccc12)NC(=O)[C@@H](N)Cc1c[nH]c2ccccc12)C(=O)OCc1ccccc1 (H-Trp-Trp-Leu-OBn) | 116 µM | 0.26 g |  | 0.16 g |  | 124 µM |  | 7.45 | 121 µM | 1.7 g | 118 µM |  | 3.29% |  | 8.4 g |  |  |  | 123 µM |
| CSCC[C@H](NC(=O)[C@H](Cc1c[nH]c2ccccc12)NC(=O)[C@@H](N)Cc1c[nH]c2ccccc12)C(=O)OCc1ccccc1 (H-Trp-Trp-Met-OBn) | 41.6 µM | 0.28 g | Non-toxic | 0.16 g | Non-toxic | 65.4 µM | Non-toxic | 7.69 | 49.1 µM | 1.74 g | 49.1 µM | Non-toxic | 16.9% | Non-toxic | 8.93 g | Non-toxic | Non-toxic | > 500 mg/kg | 52.7 µM |
| N[C@@H](Cc1c[nH]c2ccccc12)C(=O)N[C@@H](Cc1c[nH]c2ccccc12)C(=O)N[C@@H](Cc1ccccc1)C(=O)OCc1ccccc1 (H-Trp-Trp-Phe-OBn) | 14.9 µM | 0.28 g | Non-toxic | 0.16 g | Non-toxic | 19.3 µM | Non-toxic | 7.96 | 17.4 µM | 1.89 g | 14.5 µM | Non-toxic | 56.7% | Non-toxic | 9.86 g | Non-toxic | Non-toxic | > 500 mg/kg | 16.8 µM |
| N[C@@H](Cc1c[nH]c2ccccc12)C(=O)N[C@@H](Cc1c[nH]c2ccccc12)C(=O)N[C@@H](Cc1c[nH]c2ccccc12)C(=O)OCc1ccccc1 (H-Trp-Trp-Trp-OBn) | 125 µM | 0.29 g |  | 0.16 g |  | 157 µM |  | 7.75 | 98.1 µM | 1.78 g | 115 µM |  | 19.1% |  | 8.71 g |  |  |  | 154 µM |
